Source: ChEMBL document CHEMBL1125291, “New 8-(trifluoromethyl)-substituted quinolones. The benefits of the 8-fluoro group with reduced phototoxic risk” (1992)
Converted amounts (≈) assume the structure as drawn.

Legend:
[1] = system: Escherichia coli; experiment: In vivo efficacy in mouse protection test in Escherichia coli Vogel administered by subcutaneous injection.; assay type: functional; details: Escherichia coli, sc; read-out: PD50
In short: (§1)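 Acute lethal systemic infections in female Charles River CD-1 mice. A single dose was given at challenge, orally by gavage or by subcutaneous injection. PD50 (median protective dose, mg/kg) was determined.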

[2] = system: Staphylococcus aureus; experiment: Minimum inhibitory concentration (MIC) against gram positive bacteria Staphylococcus aureus H-228.; assay type: functional; details: Staphylococcus aureus; read-out: MIC
In short: (§2)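 MICs were determined by standard broth microtitration against 11 Gram-positive and Gram-negative organisms, in µg/mL. Values come from duplicate or triplicate experiments and are accurate to ±50%.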

[3] = system: Pseudomonas aeruginosa; experiment: Minimum inhibitory concentration (MIC) against gram negative bacteria Pseudomonas aeruginosa UI-18.; assay type: functional; details: Pseudomonas aeruginosa; read-out: MIC; in short: as §2
[4] = system: Staphylococcus aureus; experiment: Minimum inhibitory concentration (MIC) against gram positive bacteria Staphylococcus aureus UC-76.; assay type: functional; details: Staphylococcus aureus; read-out: MIC; in short: as §2
[5] = system: Streptococcus pyogenes; experiment: In vivo efficacy (s.c.) against Streptococcus pyogenes C-203 in mouse protection test; assay type: functional; details: Streptococcus pyogenes, sc; read-out: PD50; in short: as §1
[6] = organism: Mus musculus; experiment: Days of the first positive reaction in […] mice.; assay type: functional
In short: (§3)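 Phototoxic skin reaction test in depilated female CD-1 mice. A single oral dose (gavage) or subcutaneous dose was given, followed 1 h later by 3 h of UVA exposure (320–400 nm). The regimen was repeated for up to 4 consecutive days, with initial doses of 30, 100 and 300 mg/kg. PTD50 was derived by the probit method. The first day of positive reaction and the no-effect dose were taken from the raw data.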

[7] = system: Enterococcus faecalis; experiment: Minimum inhibitory concentration (MIC) against gram positive bacteria Streptococcus faecalis MGH-2.; assay type: functional; details: Enterococcus faecalis; read-out: MIC; in short: as §2
[8] = organism: Mus musculus; experiment: Number of mice which show positive phototoxic reaction in 5 mice; assay type: functional
[9] = system: Pseudomonas aeruginosa; experiment: In vivo efficacy (s.c.) against Pseudomonas aeruginosa in mouse protection test; assay type: functional; details: Pseudomonas aeruginosa, sc; read-out: PD50; in short: as §1
[10] = system: Klebsiella pneumoniae; experiment: Minimum inhibitory concentration (MIC) against gram negative bacteria Klebsiella pneumoniae MGH-2.; assay type: functional; details: Klebsiella pneumoniae; read-out: MIC; in short: as §2
[11] = system: Pseudomonas aeruginosa; experiment: In vivo efficacy (orally) against Pseudomonas aeruginosa in mouse protection test; assay type: functional; details: Pseudomonas aeruginosa, po; read-out: PD50; in short: as §1
[12] = system: Enterobacter cloacae; experiment: Minimum inhibitory concentration (MIC) against gram negative bacteria Enterobacter cloacae MA-2646.; assay type: functional
[13] = organism: Mus musculus; experiment: Dose required to induce phototoxic reaction in 50% of mice by probit method at different dosage forms.; assay type: functional
[14] = system: Streptococcus pneumoniae; experiment: Minimum inhibitory concentration (MIC) against gram positive bacteria Streptococcus pneumoniae SV-1.; assay type: functional; details: Streptococcus pneumoniae; read-out: MIC; in short: as §2
[15] = system: Escherichia coli; experiment: Minimum inhibitory concentration (MIC) against gram negative bacteria Escherichia coli H-560.; assay type: functional; details: Escherichia coli; read-out: MIC; in short: as §2
[16] = system: Streptococcus pyogenes; experiment: In vivo efficacy (orally) against Streptococcus pyogenes C-203 in mouse protection test; assay type: functional; details: Streptococcus pyogenes, po; read-out: PD50; in short: as §1
[17] = system: Mus musculus; experiment: Maximum tolerance dose was measured for phototoxic skin reaction by po administration; assay type: functional
[18] = system: Streptococcus pneumoniae; experiment: In vivo efficacy (orally) against Streptococcus pneumoniae SV-1 in mouse protection test; assay type: functional; details: Streptococcus pneumoniae, po; read-out: PD50; in short: as §1
[19] = organism: Mus musculus; experiment: Dose which has no effect to induce phototoxic reaction in 50% of mice by probit method.; assay type: functional
[20] = Minimum inhibitory concentration (MIC) against gram negative bacteria Prot. rettgeri M-1771.; assay type: functional, Providencia rettgeri; details: Providencia rettgeri; read-out: MIC; in short: as §2
[21] = system: Escherichia coli; experiment: Minimum inhibitory concentration (MIC) against gram negative bacteria Escherichia coli Vogel.; assay type: functional; details: Escherichia coli; read-out: MIC; in short: as §2
[22] = system: Streptococcus pyogenes; experiment: Minimum inhibitory concentration (MIC) against gram positive bacteria Streptococcus pyogenes C-203.; assay type: functional; details: Streptococcus pyogenes; read-out: MIC; in short: as §2
[23] = system: Escherichia coli; experiment: In vivo efficacy in mouse protection test in Escherichia coli Vogel dose administered orally by gavage.; assay type: functional; details: Escherichia coli, po; read-out: PD50; in short: as §1
[24] = system: Streptococcus pneumoniae; experiment: In vivo efficacy (s.c.) against Streptococcus pneumoniae SV-1 in mouse protection test; assay type: functional; details: Streptococcus pneumoniae, sc; read-out: PD50; in short: as §1
[25] = organism: Mus musculus; experiment: Number of mice which show positive phototoxic reaction.; assay type: functional; in short: as §3
[26] = system: Escherichia coli; experiment: Minimum inhibitory concentration (MIC) against gram negative bacteria Escherichia coli H-560; assay type: functional; in short: as §2
[27] = Minimum inhibitory concentration (MIC) against gram negative bacteria Prot. rettgeri M-1771; assay type: functional; details: Providencia rettgeri; in short: as §2
[28] = Days of the first positive reaction in […] mice; assay type: functional, Mus musculus
In short: (§4)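 Depilated female CD-1 mice got a single oral (gavage) or subcutaneous dose, then UVA (320–400 nm) exposure for 3 h starting 1 h post-dose. This was repeated for up to 4 consecutive days. Initial doses were 30, 100 and 300 mg/kg. PTD50 was derived by probit. First day of positive reaction and no-effect dose were taken from the raw data.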

[29] = system: Staphylococcus aureus; experiment: Minimum inhibitory concentration (MIC) against gram positive bacteria Staphylococcus aureus H-228; assay type: functional; in short: as §2
[30] = system: Mus musculus; experiment: Maximum tolerance dose was measured for phototoxic skin reaction by po administration in mice; assay type: functional; in short: as §4

Structure (SMILES)	ED50 [1]	MIC [2]	MIC [3]	MIC [4]	ED50 [5]	Day of first positve reaction [6]	MIC [7]	No. of pos rxns [8]	MIC [10]	MIC [12]	PTD50 [13]	MIC [14]	MIC [15]	ED50 [16]	MTD [17]	ED50 [18]	No effect dose [19]	MIC [21]	MIC [22]	ED50 [23]	other results
NC1CCN(c2cc3c(cc2F)c(=O)c(C(=O)O)cn3C2CC2)C1 (stereo not drawn)	0.5 mg/kg	0.1 µg/mL (≈ 0.302 µM)	0.1 µg/mL (≈ 0.302 µM)	0.025 µg/mL (≈ 0.0754 µM)	11 mg/kg	0	0.1 µg/mL (≈ 0.302 µM)	0	0.05 µg/mL (≈ 0.151 µM)	0.025 µg/mL (≈ 0.0754 µM)	>300 mg/kg	0.05 µg/mL (≈ 0.151 µM)	0.006 µg/mL (≈ 0.0181 µM)	97 mg/kg	300 mg/kg	> 100 mg/kg	300 mg/kg	0.05 µg/mL (≈ 0.151 µM)	0.1 µg/mL (≈ 0.302 µM)	3.4 mg/kg	ED50 [9]: 5.4 mg/kg; ED50 [11]: 49 mg/kg; MIC [20]: 0.1 µg/mL (≈ 0.302 µM); ED50 [24]: 23 mg/kg
NC1CCCN(c2c(F)cc3c(=O)c(C(=O)O)cn(C4CC4)c3c2F)C1 (stereo not drawn)	1.4 mg/kg	0.1 µg/mL (≈ 0.275 µM)	0.2 µg/mL (≈ 0.55 µM)	0.025 µg/mL (≈ 0.0688 µM)	3.4 mg/kg	0	0.1 µg/mL (≈ 0.275 µM)		0.2 µg/mL (≈ 0.55 µM)	0.2 µg/mL (≈ 0.55 µM)	>100 mg/kg	0.1 µg/mL (≈ 0.275 µM)	0.2 µg/mL (≈ 0.55 µM)	32 mg/kg	100 mg/kg		100 mg/kg	0.2 µg/mL (≈ 0.55 µM)	0.1 µg/mL (≈ 0.275 µM)	4.7 mg/kg	MIC [20]: 0.2 µg/mL (≈ 0.55 µM); No. of pos rxns [25]: 0
O=C(O)c1cn(C2CC2)c2c(C(F)(F)F)c(N3CCNCC3)c(F)cc2c1=O	0.9 mg/kg		1.6 µg/mL (≈ 4.01 µM)	0.1 µg/mL (≈ 0.25 µM)			0.4 µg/mL (≈ 1 µM)	0	0.1 µg/mL (≈ 0.25 µM)	0.05 µg/mL (≈ 0.125 µM)	>100 mg/kg	0.4 µg/mL (≈ 1 µM)				75 mg/kg	100 mg/kg	0.05 µg/mL (≈ 0.125 µM)	0.4 µg/mL (≈ 1 µM)	1.8 mg/kg	MIC [26]: 0.05 µg/mL (≈ 0.125 µM); MIC [27]: 0.2 µg/mL (≈ 0.501 µM); Day of first positve reaction [28]: 0; MIC [29]: 0.4 µg/mL (≈ 1 µM); MTD [30]: 100 mg/kg; ED50 [24]: 26 mg/kg
CCNCC1CCN(c2c(F)cc3c(=O)c(C(=O)O)cn(C4CC4)c3c2C(F)(F)F)C1 (stereo not drawn)	1.7 mg/kg	0.05 µg/mL (≈ 0.113 µM)	6.3 µg/mL (≈ 14.3 µM)	0.013 µg/mL (≈ 0.0295 µM)	1.1 mg/kg	0	0.1 µg/mL (≈ 0.227 µM)	0	0.8 µg/mL (≈ 1.81 µM)	0.4 µg/mL (≈ 0.906 µM)	>100 mg/kg	0.05 µg/mL (≈ 0.113 µM)	0.2 µg/mL (≈ 0.453 µM)	1.6 mg/kg	100 mg/kg	1.4 mg/kg	100 mg/kg	0.4 µg/mL (≈ 0.906 µM)	0.05 µg/mL (≈ 0.113 µM)	5.3 mg/kg	ED50 [9]: 46 mg/kg; ED50 [11]: 93 mg/kg; MIC [20]: 1.6 µg/mL (≈ 3.62 µM); ED50 [24]: 0.9 mg/kg
